According to BindingDB's records for doi:10.1021/jm9900321 (Dupont Pharmaceuticals, 2000):

How the values were obtained:
[1] = biological target: T1, Integrin alpha-IIb/beta-3 (Homo sapiens, UniProt P08514+P05106); experiment: Inhibition of platelet aggregation in human gel-purified platelets containing fibrinogen (GPP+Fg).
Outline: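 Platelets are gel-filtered from human PRP on sepharose (2×10⁸ platelets/mL). They are assayed with 1 mM CaCl₂ and 1 mg/mL fibrinogen across a range of test-agent concentrations, and IC₅₀ is calculated from the inhibition curve.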

[2] = Inhibition of platelet aggregation in human platelet rich plasma (PRP)
[3] = biological target: T1, Integrin alpha-IIb/beta-3; experiment: Inhibition of platelet aggregation in human platelet rich plasma (PRP)
Outline: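 Human PRP is obtained by centrifuging blood at 150g for 10 min; platelet-poor plasma serves as the 100% transmittance blank. PRP at 2×10⁸ platelets/mL is preincubated with test agent at several concentrations for 8 min. It is then stimulated with ADP (10 μM final), and aggregation is followed as light transmittance over time to derive IC₅₀.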

T1 sequence (P05106 27-788 limits assumed): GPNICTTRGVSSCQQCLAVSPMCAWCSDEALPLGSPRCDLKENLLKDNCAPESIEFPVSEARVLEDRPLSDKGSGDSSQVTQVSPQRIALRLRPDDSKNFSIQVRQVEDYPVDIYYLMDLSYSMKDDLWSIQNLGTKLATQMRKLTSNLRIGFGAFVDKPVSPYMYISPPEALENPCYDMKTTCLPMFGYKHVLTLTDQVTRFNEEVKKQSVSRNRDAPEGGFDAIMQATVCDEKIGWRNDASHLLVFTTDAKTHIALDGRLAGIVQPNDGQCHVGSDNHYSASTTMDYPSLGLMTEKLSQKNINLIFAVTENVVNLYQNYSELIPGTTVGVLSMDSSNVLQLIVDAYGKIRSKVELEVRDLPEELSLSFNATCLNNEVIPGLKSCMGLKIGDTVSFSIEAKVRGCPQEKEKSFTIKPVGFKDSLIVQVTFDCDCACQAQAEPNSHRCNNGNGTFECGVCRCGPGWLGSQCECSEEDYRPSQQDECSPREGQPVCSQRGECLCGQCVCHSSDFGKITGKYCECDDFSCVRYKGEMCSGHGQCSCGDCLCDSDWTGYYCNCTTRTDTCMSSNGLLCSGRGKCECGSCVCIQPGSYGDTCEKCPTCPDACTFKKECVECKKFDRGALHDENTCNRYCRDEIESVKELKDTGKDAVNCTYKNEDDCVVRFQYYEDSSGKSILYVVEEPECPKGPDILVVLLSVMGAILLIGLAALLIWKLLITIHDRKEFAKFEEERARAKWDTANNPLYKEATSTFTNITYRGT
T1 sequence (P08514 32-887 limits assumed): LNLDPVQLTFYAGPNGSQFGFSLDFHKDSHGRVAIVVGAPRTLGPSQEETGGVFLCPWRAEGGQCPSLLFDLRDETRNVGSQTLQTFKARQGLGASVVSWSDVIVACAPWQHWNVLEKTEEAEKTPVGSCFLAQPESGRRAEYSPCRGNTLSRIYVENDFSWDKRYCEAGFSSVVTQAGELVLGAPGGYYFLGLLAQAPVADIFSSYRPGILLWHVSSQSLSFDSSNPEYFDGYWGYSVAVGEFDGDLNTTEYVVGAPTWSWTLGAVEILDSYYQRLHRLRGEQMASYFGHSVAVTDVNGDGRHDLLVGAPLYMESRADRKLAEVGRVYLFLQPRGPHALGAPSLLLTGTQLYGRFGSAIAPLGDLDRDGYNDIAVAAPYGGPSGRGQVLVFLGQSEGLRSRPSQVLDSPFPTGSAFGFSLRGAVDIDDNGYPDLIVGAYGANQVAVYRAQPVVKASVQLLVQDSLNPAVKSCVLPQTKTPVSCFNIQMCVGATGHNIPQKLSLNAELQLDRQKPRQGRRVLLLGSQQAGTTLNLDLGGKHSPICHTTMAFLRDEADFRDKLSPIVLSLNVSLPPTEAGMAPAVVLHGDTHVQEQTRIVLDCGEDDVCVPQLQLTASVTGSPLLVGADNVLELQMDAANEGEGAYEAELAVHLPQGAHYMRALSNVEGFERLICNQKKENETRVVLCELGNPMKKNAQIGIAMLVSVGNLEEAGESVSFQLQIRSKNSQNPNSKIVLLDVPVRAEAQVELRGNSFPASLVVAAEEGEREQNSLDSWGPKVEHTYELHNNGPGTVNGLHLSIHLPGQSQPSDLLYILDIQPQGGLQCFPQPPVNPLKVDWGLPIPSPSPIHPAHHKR
T1 sequence (P08514 891-1039 limits assumed): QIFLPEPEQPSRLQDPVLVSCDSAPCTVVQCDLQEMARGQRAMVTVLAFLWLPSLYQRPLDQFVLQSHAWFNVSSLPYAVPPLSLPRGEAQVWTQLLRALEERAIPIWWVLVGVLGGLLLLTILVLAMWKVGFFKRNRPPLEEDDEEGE

IC50 [1] [µM] | IC50 [2] [µM] | IC50 [3] [µM] | Compound
85 | – | > 100 | O=C(N[C@@H](CNC(=O)C1=NOC(CCCCNc2ccccn2)C1)C(=O)O)OCc1ccccc1 (stereo partly specified) [2-Benzyloxycarbonylamino-3-({5-[4-(pyridin-2-ylamino)-butyl]-4,5-dihydro-isoxazole-3-carbonyl}-amino)-propionic acid]
> 100 | – | – | Cc1cc(C)c(S(=O)(=O)N[C@@H](CNC(=O)C2=NOC(CCCCNS(N)(=O)=O)C2)C(=O)O)c(C)c1 (stereo partly specified) [2-[2,4,6-trimethylphenylsulfonylamino]-3-[5-(4-aminosulfonylamino)butyl)isoxazolin-3-ylcarbonyl]amino-propionic acid]
> 100 | – | – | Cc1cc(C)c(S(=O)(=O)N[C@@H](CNC(=O)C2=NOC(CCCC(=O)Nc3ncc[nH]3)C2)C(=O)O)c(C)c1 (stereo partly specified) [3-({5-[3-(1H-Imidazol-2-ylcarbamoyl)-propyl]-4,5-dihydro-isoxazole-3-carbonyl}-amino)-2-(2,4,6-trimethyl-benzenesulfonylamino)-propionic acid]
0.18 | 0.28 | – | Cc1cc(C)c(S(=O)(=O)N[C@@H](CNC(=O)C2=NOC(CCCc3cnc(N)[nH]3)C2)C(=O)O)c(C)c1 (stereo partly specified) [3-({5-[3-(2-Amino-1H-imidazol-4-yl)-propyl]-4,5-dihydro-isoxazole-3-carbonyl}-amino)-2-(2,4,6-trimethyl-benzenesulfonylamino)-propionic acid]
– | 78 | – | Cc1cc(C)c(S(=O)(=O)N[C@@H](CNC(=O)C2=NOC(CCCc3cccc(N)n3)C2)C(=O)O)c(C)c1 (stereo partly specified) [3-({5-[3-(6-Amino-pyridin-2-yl)-propyl]-4,5-dihydro-isoxazole-3-carbonyl}-amino)-2-(2,4,6-trimethyl-benzenesulfonylamino)-propionic acid]
– | 0.85 | – | Cc1cc(C)c(S(=O)(=O)N[C@@H](CNC(=O)C2=NOC(CCCCNc3ncc[nH]3)C2)C(=O)O)c(C)c1 (stereo partly specified) [3-({5-[4-(1H-Imidazol-2-ylamino)-butyl]-4,5-dihydro-isoxazole-3-carbonyl}-amino)-2-(2,4,6-trimethyl-benzenesulfonylamino)-propionic acid]
0.57 | 7.8 | – | O=C(NC[C@H](NS(=O)(=O)c1cccc2ccccc12)C(=O)O)C1=NOC(CCCCNc2ncc[nH]2)C1 (stereo partly specified) [3-({5-[4-(1H-Imidazol-2-ylamino)-butyl]-4,5-dihydro-isoxazole-3-carbonyl}-amino)-2-(naphthalene-1-sulfonylamino)-propionic acid]
0.6 | 0.69 | – | Cc1cc(C)c(S(=O)(=O)N[C@@H](CNC(=O)C2=NOC(CCCCNC3=NCCN3)C2)C(=O)O)c(C)c1 (stereo partly specified) [3-({5-[4-(4,5-Dihydro-1H-imidazol-2-ylamino)-butyl]-4,5-dihydro-isoxazole-3-carbonyl}-amino)-2-(2,4,6-trimethyl-benzenesulfonylamino)-propionic acid]
6.5 | 78 | – | Cc1cc(C)c(S(=O)(=O)N[C@@H](CNC(=O)C2=NOC(CCCCNc3nccc4ccccc34)C2)C(=O)O)c(C)c1 (stereo partly specified) [3-({5-[4-(Isoquinolin-1-ylamino)-butyl]-4,5-dihydro-isoxazole-3-carbonyl}-amino)-2-(2,4,6-trimethyl-benzenesulfonylamino)-propionic acid]
7.7 | 11 | – | Cc1cc(C)c(S(=O)(=O)N[C@@H](CNC(=O)C2=NOC(CCCCNc3cc4ccccc4cn3)C2)C(=O)O)c(C)c1 (stereo partly specified) [3-({5-[4-(Isoquinolin-3-ylamino)-butyl]-4,5-dihydro-isoxazole-3-carbonyl}-amino)-2-(2,4,6-trimethyl-benzenesulfonylamino)-propionic acid]
6.5 | 16 | – | Cc1cc(C)c(S(=O)(=O)N[C@@H](CNC(=O)C2=NOC(CCCCNc3ccccn3)C2)C(=O)O)c(C)c1 (stereo partly specified) [3-({5-[4-(Pyridin-2-ylamino)-butyl]-4,5-dihydro-isoxazole-3-carbonyl}-amino)-2-(2,4,6-trimethyl-benzenesulfonylamino)-propionic acid]
32 | 120 | – | Cc1cc(C)c(S(=O)(=O)N[C@@H](CNC(=O)C2=NOC(CCNC(=O)Nc3ncc[nH]3)C2)C(=O)O)c(C)c1 (stereo partly specified) [3-[(5-{2-[3-(1H-Imidazol-2-yl)-ureido]-ethyl}-4,5-dihydro-isoxazole-3-carbonyl)-amino]-2-(2,4,6-trimethyl-benzenesulfonylamino)-propionic acid]
– | 0.16 | – | Cc1cc(C)c(S(=O)(=O)N[C@@H](CNC(=O)C2=NOC(CCCCNC(=N)N)C2)C(=O)O)c(C)c1 (stereo partly drawn) [3-{5-[4-amino(imino)methylaminobutyl]-4,5-dihydro-3-isoxazolylcarboxamido}-2-mesitylsulfonamido-(2S)-propanoic acid]

The next lines start with the compound.

Compound | IC50 [1] [µM] | IC50 [2] [µM] | IC50 [3] [µM]
N=C(N)c1ccc(C2=NO[C@@H](CC(=O)NCCC(=O)O)C2)cc1 | 0.14 | 0.24 | –
Cc1cc(C)c(S(=O)(=O)N[C@H](CNC(=O)C2=NOC(CCCCNc3ncc[nH]3)C2)C(=O)O)c(C)c1 (stereo partly specified) | 28 | 68 | –
O=C(NC[C@H](NS(=O)(=O)c1c(Cl)cccc1Cl)C(=O)O)C1=NOC(CCCCNc2ncc[nH]2)C1 (stereo partly specified) [2-(2,6-Dichloro-benzenesulfonylamino)-3-({5-[4-(1H-imidazol-2-ylamino)-butyl]-4,5-dihydro-isoxazole-3-carbonyl}-amino)-propionic acid] | 0.19 | 0.35 | –
Cc1cccc(Cl)c1S(=O)(=O)N[C@@H](CNC(=O)C1=NOC(CCCCNc2ncc[nH]2)C1)C(=O)O (stereo partly specified) [2-(2-Chloro-6-methyl-benzenesulfonylamino)-3-({5-[4-(1H-imidazol-2-ylamino)-butyl]-4,5-dihydro-isoxazole-3-carbonyl}-amino)-propionic acid] | – | 0.39 | –
O=C(NC[C@H](NS(=O)(=O)c1c(Cl)cc(-c2ccccc2)cc1Cl)C(=O)O)C1=NOC(CCCCNc2ncc[nH]2)C1 (stereo partly specified) [2-(3,5-Dichloro-biphenyl-4-sulfonylamino)-3-({5-[4-(1H-imidazol-2-ylamino)-butyl]-4,5-dihydro-isoxazole-3-carbonyl}-amino)-propionic acid] | – | 1.6 | –
Cc1cc(-c2ccccc2)cc(C)c1S(=O)(=O)N[C@@H](CNC(=O)C1=NOC(CCCCNc2ncc[nH]2)C1)C(=O)O (stereo partly specified) [2-(3,5-Dimethyl-biphenyl-4-sulfonylamino)-3-({5-[4-(1H-imidazol-2-ylamino)-butyl]-4,5-dihydro-isoxazole-3-carbonyl}-amino)-propionic acid] | 0.69 | 3.1 | –
Cc1cc(-c2ccccc2)cc(C)c1S(=O)(=O)N[C@@H](CNC(=O)C1=NOC(CCCCNc2ccccn2)C1)C(=O)O (stereo partly specified) [2-(3,5-Dimethyl-biphenyl-4-sulfonylamino)-3-({5-[4-(pyridin-2-ylamino)-butyl]-4,5-dihydro-isoxazole-3-carbonyl}-amino)-propionic acid] | – | > 100 | –
Cc1noc(C)c1S(=O)(=O)N[C@@H](CNC(=O)C1=NOC(CCCCNc2ncc[nH]2)C1)C(=O)O (stereo partly specified) [2-(3,5-Dimethyl-isoxazole-4-sulfonylamino)-3-({5-[4-(1H-imidazol-2-ylamino)-butyl]-4,5-dihydro-isoxazole-3-carbonyl}-amino)-propionic acid] | – | 1.5 | –
CC(C)c1ccc(S(=O)(=O)N[C@@H](CNC(=O)C2=NOC(CCCCNc3ccccn3)C2)C(=O)O)cc1 (stereo partly specified) [2-(4-Isopropyl-benzenesulfonylamino)-3-({5-[4-(pyridin-2-ylamino)-butyl]-4,5-dihydro-isoxazole-3-carbonyl}-amino)-propionic acid] | – | > 100 | –
O=C(NC[C@H](NS(=O)(=O)c1ccc(-c2ccccc2)cc1)C(=O)O)C1=NOC(CCCCNc2ncc[nH]2)C1 (stereo partly specified) [2-(Biphenyl-4-sulfonylamino)-3-({5-[4-(1H-imidazol-2-ylamino)-butyl]-4,5-dihydro-isoxazole-3-carbonyl}-amino)-propionic acid] | 5 | 43 | –
O=C(NC[C@H](NS(=O)(=O)c1cccc2ccccc12)C(=O)O)C1=NOC(CCCCNc2ccccn2)C1 (stereo partly specified) [2-(Naphthalene-1-sulfonylamino)-3-({5-[4-(pyridin-2-ylamino)-butyl]-4,5-dihydro-isoxazole-3-carbonyl}-amino)-propionic acid] | – | > 100 | –
N[C@@H](CNC(=O)C1=NOC(CCCCNc2ncc[nH]2)C1)C(=O)O (stereo partly specified) [2-Amino-3-({5-[4-(1H-imidazol-2-ylamino)-butyl]-4,5-dihydro-isoxazole-3-carbonyl}-amino)-propionic acid] | 47 | 84 | –
O=C(NC[C@H](NS(=O)(=O)c1ccccc1)C(=O)O)C1=NOC(CCCCNc2ccccn2)C1 (stereo partly specified) [2-Benzenesulfonylamino-3-({5-[4-(pyridin-2-ylamino)-butyl]-4,5-dihydro-isoxazole-3-carbonyl}-amino)-propionic acid] | 18 | 30 | –
